Assay results gathered from unrelated publications.
Lines come from different studies, so protocols differ.
Organism: Escherichia coli
Read-out: microbial growth

NC1CCc2c1[nH]c1ccc(Cl)c(Cl)c21 (stereo not drawn)
MIC (broth dilution; ATCC25922): 16 µg/mL

COc1ccc(NCc2ccc(Oc3ccccn3)cc2)cc1
MIC: > 25 µg/mL

N=C(N)c1ccc(OCCCCCOc2ccc(C(=N)N)cc2)cc1
MIC (broth dilution; BW25113): 200 µg/mL

Cc1ccc2nc(-c3c(F)cccc3Cl)[nH]c2c1
MIC (broth dilution; ATCC25922): 128 µg/mL

CC(C)Oc1c(NC(=O)c2ccc(NC(=O)[C@H](CC(N)=O)NC(=O)c3ccc(NC(=O)c4ccc(C5(C(F)(F)F)N=N5)cc4)cc3)cc2)ccc(C(=O)Nc2ccc(C(=O)O)cc2)c1O
MIC (DSM1116): 16 µg/mL

C[C@@H](O)[C@H]1C(=O)N2C(C(=O)O)=C(S[C@@H]3CN[C@H](C(=O)N(C)C)C3)[C@H](C)[C@H]12
MIC (broth dilution; 24 h): 0.0312 µg/mL

C[C@H](CCC(=O)NCCCNCCCCNCCCN)[C@H]1CC[C@H]2[C@@H]3[C@H](O)C[C@@H]4C[C@H](O)CC[C@]4(C)[C@H]3C[C@H](O)[C@]12C
MIC (broth dilution; MG1655; 20 h): > 256 µg/mL

CC(C)Oc1c(NC(=O)c2ccc(NC(=O)[C@H](CC(N)=O)NC(=O)c3ccc(NC(=O)c4cccc(N)c4)cc3)cc2)ccc(C(=O)Nc2ccc(C(=O)O)cc2)c1O
MIC (DSM1116): 32 µg/mL

N=C(N)c1ccc(OCc2ccccc2COc2ccc(C(=N)N)cc2)cc1
MIC (BW25113): > 200 µg/mL

C[C@H]1COc2c(N3CCN(C)CC3)c(F)cc3c(=O)c(C(=O)O)cn1c23
MIC (agar dilution; ATCC25): ≤ 0.03 µg/mL

CC(C)Oc1c(NC(=O)c2ccc(NC(=O)[C@H](CC(N)=O)NC(=O)c3ccc(C#Cc4ccc(C#N)cc4)cc3)cc2)ccc(C(=O)Nc2ccc(C(=O)O)cc2)c1O
MIC (DSM1116): 0.06 µg/mL

CCCCCCC#Cc1cncc(-c2nnc(SCc3ccc(C#N)cc3)n2C)c1
MIC: ≥ 20 µg/mL

O=C(Cc1cc(O)c(O)c(O)c1)NCCCCCCCC[P+](c1ccccc1)(c1ccccc1)c1ccccc1.[Br-]
MIC (broth dilution; ATCC25922; 18 h): > 32 µg/mL

N=C(N)c1ccc(OCc2cc(Br)cc(COc3ccc(C(=N)N)cc3)c2)cc1
MIC (broth dilution; ATCC25922): 100 µg/mL

CC(C)Oc1c(NC(=O)c2ccc(NC(=O)[C@H](CC(N)=O)NC(=O)c3ccc(NC(=O)c4ccc([N+](=O)[O-])c(OC(C)C)c4O)cc3)cc2)ccc(C(=O)Nc2ccc(C(=O)O)cc2)c1O
MIC (DSM1116): > 64 µg/mL

Cc1c(CN(C)C(=O)/C=C/c2cnc3c(c2)CC(NC(=O)OC(C)(C)C)C(=O)N3)oc2ccccc12 (stereo not drawn)
MIC (broth dilution; BAA2340; clinical isolate): > 32 µg/mL

Cc1ccc2nc(-c3ccncc3)[nH]c2c1
MIC (broth dilution; ATCC25922): 64 µg/mL

CO[C@H]1/C=C/O[C@@]2(C)Oc3c(C)c(O)c4c(O)c(c(/C=N/N5CCN(C)CC5)c(O)c4c3C2=O)NC(=O)/C(C)=C\C=C\[C@H](C)[C@H](O)[C@@H](C)[C@@H](O)[C@@H](C)[C@H](OC(C)=O)[C@@H]1C
MIC (ATCC25922): 4 µg/mL

CCCCCCC#Cc1cncc(-c2nnc(SCc3ccc(Cl)cc3)n2C2CC2)c1
MIC: ≥ 20 µg/mL

C=CCn1c(-c2ccc(Cl)c(Cl)c2)nc2ccccc21
MIC (broth dilution; ATCC25922): 64 µg/mL

CCCCCCC/C=C/C(=O)N1C(=O)/C(=C(/C)O)C(=O)C1CO (stereo not drawn)
MIC (K12; K12): > 200 µg/mL

N=C(N)c1cccc(OCCCCCOc2cccc(C(=N)N)c2)c1
MIC (BW25113): > 200 µg/mL

O=[N+]([O-])c1ccc(-c2nc3cccc(O)c3[nH]2)o1
MIC (broth dilution; ATTC25922): 2 µg/mL

N=C(N)c1ccc(OCc2ccc(-c3ccccc3)cc2COc2ccc(C(=N)N)cc2)cc1
MIC (BW25113): ≥ 200 µg/mL

Cc1ccc(C)n1-c1ccc(-c2n[nH]c(=S)[nH]2)cc1
MIC (broth dilution; ATCC10536; 18 h): 8 µg/mL

COc1cccc(-c2nc3ccc(C)cc3[nH]2)c1
MIC (broth dilution; ATCC25922): 128 µg/mL

CC(C)(O/N=C(\C(=O)N[C@@H]1C(=O)N2C(C(=O)[O-])=C(C[n+]3ccccc3)CS[C@H]12)c1csc(N)n1)C(=O)O
MIC (broth dilution; ATCC25922): 0.25 µg/mL

Cc1ccc2nc(-c3c4ccccc4cc4ccccc34)[nH]c2c1
MIC (broth dilution; ATCC25922): 128 µg/mL

CC1=NN(CNc2ccc(C(=O)O)cc2)C(=O)C1=NNn1c(-c2ccccc2)nc2ccccc2c1=O
MIC (broth dilution; 24 h): 50.5 µM

CNC(=O)c1cc(Oc2ccc(NC(=O)Nc3ccc(Cl)c(C(F)(F)F)c3)cc2)ccn1
MIC (CFT073): > 100 µM

CC(C)Oc1c(NC(=O)c2ccc(NC(=O)[C@H](CC(N)=O)NC(=O)c3ccc(NC(=O)c4ccc(NC(N)=O)cc4)cc3)cc2)ccc(C(=O)Nc2ccc(C(=O)O)cc2)c1O
MIC (DSM1116): 0.5 µg/mL

O=C(CCCCCCCC[P+](c1ccccc1)(c1ccccc1)c1ccccc1)Nc1ccc(O)c(O)c1.[Br-]
MIC (broth dilution; ATCC25922; 18 h): > 32 µg/mL

CCCCCCC/C=C/C(=O)N1C(=O)/C(=C(\O)c2ccc(F)cc2)C(=O)C1CC(C)C (stereo not drawn)
MIC (K12; K12): > 200 µg/mL

CC(C)Oc1c(-n2cc(-c3ccc(NC(=O)C(CC(N)=O)NC(=O)c4ccc(NC(=O)c5ccc(C#N)cc5)cc4)cc3)nn2)ccc(C(=O)Nc2ccc(C(=O)O)cc2)c1O (stereo not drawn)
MIC (DSM1116): 0.06 µg/mL

Clc1ccc(NCc2ccc(Oc3ccccn3)cc2)cc1
MIC: > 50 µg/mL

COc1c(C)c(OC(C)=O)c(C)c(OC(C)=O)c1C(=O)/C=C/c1ccccc1
MIC (broth dilution; ATCC25922): 5000 µg/mL

Cc1ccc2nc(-c3ccc(Cl)c(Cl)c3)[nH]c2c1
MIC (broth dilution; ATCC25922): 32 µg/mL

CCOc1ccc(-c2nc3cc(-c4nc5cc(N6CCN(C)CC6)ccc5[nH]4)ccc3[nH]2)cc1
MIC (broth dilution; 25922; 24 h): 8 to 16 µg/mL

CCCCCCC/C=C/C(=O)N1C(=O)/C(=C(/C)O)C(=O)C1Cc1ccc(OC(C)(C)C)cc1 (stereo not drawn)
MIC (K12; K12): > 200 µg/mL

CCOc1ccc(-c2nc3ccccc3n2Cc2ccccc2)cc1
MIC (broth dilution; ATCC25922): 64 µg/mL

CC(C)Oc1c(NC(=O)c2ccc(NC(=O)[C@H](CC(N)=O)NC(=O)c3ccc(NC(=O)c4ccc(C#N)nc4)cc3)cc2)ccc(C(=O)Nc2ccc(C(=O)O)cc2)c1O
MIC (DSM1116): ≤ 0.03 µg/mL

COc1c(C)c(O)c(C)c(O)c1C(=O)/C=C/c1ccccc1
MIC (broth dilution; ATCC25922): 1250 µg/mL

CNc1cccc2cc(C(=O)NCc3ccc(C(=O)O)cc3)c(=O)[nH]c12
MIC (broth dilution; ATCC25922): > 64 µg/mL

COc1c(C)c(OS(=O)(=O)c2ccc3ccccc3c2)c(C)c(OS(=O)(=O)c2ccc3ccccc3c2)c1C(=O)/C=C/c1ccccc1
MIC (broth dilution; ATCC25922): 5000 µg/mL

Cc1ccc(C)n1-c1ccc(-c2nnc(-c3ccc(Br)cc3)[nH]2)cc1
MIC (broth dilution; ATCC10536; 18 h): 125 µg/mL

N=C(N)c1ccc(OCc2cccc(COc3ccc(C(=N)N)cc3)c2)cc1
MIC (BW25113): > 200 µg/mL

CC(C)Oc1c(NC(=O)c2ccc(NC(=O)[C@H](CC(N)=O)NC(=O)c3ccc(NC(=O)c4ccc(C#N)cc4)cc3)cc2)ccc(C(=O)Nc2cccc(C(=O)O)c2)c1O
MIC (DSM1116): 0.5 µg/mL

CSc1ccc(-c2nc3ccc(C)cc3n2Cc2ccccc2)cc1
MIC (broth dilution; ATCC25922): 128 µg/mL

N=C(N)c1ccc(OCCCCCCCCOc2ccc(C(=N)N)cc2)cc1
MIC (broth dilution; BW25113): > 25 µg/mL

O=C1NN=C(N=Cc2ccc(O)cc2O)C1=NNn1c(-c2ccccc2)nc2ccccc2c1=O
MIC (broth dilution; 24 h): 53.5 µM

O=C(O)c1cn(C2CC2)c2cc(N3CCNCC3)c(F)cc2c1=O
MIC (broth dilution; ATCC10536; 18 h): ≤ 1 µg/mL

N=C(N)c1ccc(OCCC(CCOc2ccc(C(=N)N)cc2)c2ccccc2)cc1 (stereo not drawn)
MIC (BW25113): > 200 µg/mL

CC1=NN(CNc2ccc(O)cc2)C(=O)C1=NNn1c(-c2ccccc2)nc2ccccc2c1=O
MIC (broth dilution; 24 h): 107 µM

CCCCCCC/C=C/C(=O)N1C(=O)/C(=C(\O)CCCC)C(=O)C1CC(C)C (stereo not drawn)
MIC (K12; K12): > 200 µg/mL
